According to ChEMBL document CHEMBL5705902, “Role of G Protein-Coupled Receptor Kinases 2 and 3 in μ-Opioid Receptor Desensitization and Internalization” (Mol Pharmacol, 2015):
The source made the active and inactive calls. The calls are words filed in the database; no cut-off is given here.

What was measured:
[1] = biological target: cAMP-dependent protein kinase (PKA) (Homo sapiens) (UniProt P22694+P17612+P22612); assay: Inhibition of human PKA assessed as remaining activity at 1 uM in presence of 32ATP relative to control; assay type: protein assay
Procedure, shortened: (§1)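 Express panel of 52 purified human kinases run in vitro. Kinase activity was measured directly by a radioactive filter-binding assay with ³²ATP, at ATP levels at or below each kinase's calculated Km for ATP. The compound was tested at 1 μM. Each assay was run in duplicate, and activity is given as the mean percentage (with S.D.) of activity without inhibitor.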

[2] = biological target: Serine/threonine-protein kinase PAK 4 (Homo sapiens) (UniProt O96013); assay: Inhibition of human PAK4 assessed as remaining activity at 1 uM in presence of 32ATP relative to control; procedure, shortened: as §1
[3] = biological target: Protein kinase C (PKC) (Homo sapiens) (UniProt O94806+P41743+P17252+P05129+Q05655+P05771+Q05513+Q02156+P24723+Q15139+Q04759); assay: Inhibition of PKC (unknown origin) at 1 uM in presence of 32ATP relative to control; assay type: protein assay
Procedure, shortened: (§2)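 Express screen of 52 purified human kinases run as a radioactive filter-binding assay with 32ATP, at 1 μM inhibitor. ATP was at or below each kinase's calculated Km. Activity is given as percent of the activity without inhibitor. Run in duplicate; mean with S.D.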

[4] = biological target: Dual specificity mitogen-activated protein kinase kinase 1 (Homo sapiens) (UniProt Q02750); assay: Inhibition of human MKK1 assessed as remaining activity at 1 uM in presence of 32ATP relative to control; procedure, shortened: as §1
[5] = biological target: Myosin light chain kinase, smooth muscle (Homo sapiens) (UniProt Q15746); assay: Inhibition of human SmMLCK assessed as remaining activity at 1 uM in presence of 32ATP relative to control; procedure, shortened: as §1
[6] = biological target: Receptor tyrosine-protein kinase erbB-4 (Homo sapiens) (UniProt Q15303); assay: Inhibition of human HER4 assessed as remaining activity at 1 uM in presence of 32ATP relative to control; procedure, shortened: as §1
[7] = biological target: Mu-type opioid receptor (Rattus norvegicus) (UniProt P33535); assay: Inhibition of MOPr desensitization (unknown origin) assessed as reduction in the DAMGO induced desensitization at 3 to 30 uM incubated for 15 mins; conditions: dose 3-30 µM
Target sequence in this assay (P33535 whole entry, looked up): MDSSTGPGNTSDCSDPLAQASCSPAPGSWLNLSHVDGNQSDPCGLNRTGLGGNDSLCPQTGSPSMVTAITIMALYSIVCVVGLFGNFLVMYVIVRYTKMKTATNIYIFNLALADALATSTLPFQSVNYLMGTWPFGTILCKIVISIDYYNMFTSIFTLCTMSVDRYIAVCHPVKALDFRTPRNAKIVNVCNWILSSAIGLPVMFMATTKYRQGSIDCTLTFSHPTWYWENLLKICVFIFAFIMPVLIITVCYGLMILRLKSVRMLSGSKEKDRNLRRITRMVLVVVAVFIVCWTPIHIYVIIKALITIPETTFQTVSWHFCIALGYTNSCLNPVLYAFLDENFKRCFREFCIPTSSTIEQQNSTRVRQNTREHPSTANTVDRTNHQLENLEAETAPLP

[8] = biological target: Serine/threonine-protein kinase PLK1 (Homo sapiens) (UniProt P53350); assay: Inhibition of human PLK1 assessed as remaining activity at 1 uM in presence of 32ATP relative to control; procedure, shortened: as §1
[9] = biological target: Homeodomain-interacting protein kinase 2 (Homo sapiens) (UniProt Q9H2X6); assay: Inhibition of human HIPK2 assessed as remaining activity at 1 uM in presence of 32ATP relative to control; procedure, shortened: as §1
[10] = biological target: Serine/threonine-protein kinase Chk2 (Homo sapiens) (UniProt O96017); assay: Inhibition of human CHK2 assessed as remaining activity at 1 uM in presence of 32ATP relative to control; procedure, shortened: as §2
[11] = organism: Homo sapiens; assay: Inhibition of human VEGFR assessed as remaining activity at 1 uM in presence of 32ATP relative to control; procedure, shortened: as §1
[12] = biological target: Ribosomal protein S6 kinase alpha-1 (Homo sapiens) (UniProt Q15418); assay: Inhibition of human RSK1 assessed as remaining activity at 1 uM in presence of 32ATP relative to control; procedure, shortened: as §1
[13] = biological target: Rho-associated protein kinase 2 (Homo sapiens) (UniProt O75116); assay: Inhibition of human ROCK 2 assessed as remaining activity at 1 uM in presence of 32ATP relative to control; procedure, shortened: as §1
[14] = biological target: Eukaryotic elongation factor 2 kinase (Homo sapiens) (UniProt O00418); assay: Inhibition of human EF2K assessed as remaining activity at 1 uM in presence of 32ATP relative to control; procedure, shortened: as §2
[15] = biological target: Mitogen-activated protein kinase 3 (Homo sapiens) (UniProt P27361); assay: Inhibition of human ERK1 assessed as remaining activity at 1 uM in presence of 32ATP relative to control; procedure, shortened: as §1
[16] = biological target: c-Jun N-terminal kinase, JNK (Homo sapiens) (UniProt P45983+P53779+P45984); assay: Inhibition of JNK (unknown origin) at 1 uM in presence of 32ATP relative to control; assay type: protein assay; procedure, shortened: as §2
[17] = biological target: Serine/threonine-protein kinase 3 (Homo sapiens) (UniProt Q13188); assay: Inhibition of human MST2 assessed as remaining activity at 1 uM in presence of 32ATP relative to control; procedure, shortened: as §1
[18] = biological target: Mitogen-activated protein kinase 14 (Homo sapiens) (UniProt Q16539); assay: Inhibition of human p38a MAPK assessed as remaining activity at 1 uM in presence of 32ATP relative to control; procedure, shortened: as §1
[19] = biological target: Aurora kinase B (Homo sapiens) (UniProt Q96GD4); assay: Inhibition of human Aurora B assessed as remaining activity at 1 uM in presence of 32ATP relative to control; procedure, shortened: as §2
[20] = biological target: Mu-type opioid receptor (Rattus norvegicus) (UniProt P33535); assay: Inhibition of MOPr desensitization in wistar rat LC neuron cells assessed as reduction in the Met-Enk induced desensitization at 30 uM incubated for 15 mins before in the presence of amlexanox; assay type: functional, cell-based
Target sequence in this assay (P33535 whole entry): as the sequence (P33535 whole entry, looked up) above

[21] = biological target: Tyrosine-protein kinase Lck (Homo sapiens) (UniProt P06239); assay: Inhibition of human Lck assessed as remaining activity at 1 uM in presence of 32ATP relative to control; procedure, shortened: as §1
[22] = biological target: Calcium/calmodulin-dependent protein kinase kinase 2 (Homo sapiens) (UniProt Q96RR4); assay: Inhibition of human CAMKKb assessed as remaining activity at 1 uM in presence of 32ATP relative to control; procedure, shortened: as §2
[23] = biological target: Glycogen synthase kinase-3 beta (Homo sapiens) (UniProt P49841); assay: Inhibition of human GSK3b assessed as remaining activity at 1 uM in presence of 32ATP relative to control; procedure, shortened: as §1
[24] = biological target: Mu-type opioid receptor (Rattus norvegicus) (UniProt P33535); assay: Inhibition of HA-tagged rat MOPr in HEK293 cells assessed as DAMGO induced MOPr phosphorylation at Ser375 level at 30 uM preincubated for 30 mins by western blot analysis; assay type: functional, cell-based
Procedure, shortened: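 Serum-starved HEK 293 cells stably expressing HA-rat MOPr were pretreated with inhibitor for 30 min, then DAMGO 10 μM for 5 min. Receptor was enriched on WGA-agarose overnight at 4°C and blotted for pSer375. Densitometry was done in duplicate and normalized to total HA-MOPr; n = 3.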
Target sequence in this assay (P33535 whole entry): as the sequence (P33535 whole entry, looked up) above

[25] = biological target: Dual specificity tyrosine-phosphorylation-regulated kinase 1A (Homo sapiens) (UniProt Q13627); assay: Inhibition of human DYRK1A assessed as remaining activity at 1 uM in presence of 32ATP relative to control; procedure, shortened: as §2
[26] = organism: Homo sapiens; assay: Inhibition of CAMKK (unknown origin) at 1 uM in presence of 32ATP relative to control; procedure, shortened: as §2

Sequence of Mitogen-activated protein kinase 14 (Homo sapiens) (Q16539 whole entry): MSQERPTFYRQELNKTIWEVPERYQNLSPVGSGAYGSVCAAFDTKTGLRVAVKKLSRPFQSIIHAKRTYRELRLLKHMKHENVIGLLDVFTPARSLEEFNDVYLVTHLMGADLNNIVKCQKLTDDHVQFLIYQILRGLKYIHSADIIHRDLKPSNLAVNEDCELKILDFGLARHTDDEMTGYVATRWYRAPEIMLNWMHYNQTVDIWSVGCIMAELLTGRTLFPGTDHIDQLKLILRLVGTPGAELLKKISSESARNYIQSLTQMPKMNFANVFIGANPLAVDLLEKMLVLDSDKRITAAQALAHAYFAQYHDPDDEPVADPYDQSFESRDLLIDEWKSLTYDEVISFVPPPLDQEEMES
Sequence of Tyrosine-protein kinase Lck (Homo sapiens) (P06239 2-509 limits assumed): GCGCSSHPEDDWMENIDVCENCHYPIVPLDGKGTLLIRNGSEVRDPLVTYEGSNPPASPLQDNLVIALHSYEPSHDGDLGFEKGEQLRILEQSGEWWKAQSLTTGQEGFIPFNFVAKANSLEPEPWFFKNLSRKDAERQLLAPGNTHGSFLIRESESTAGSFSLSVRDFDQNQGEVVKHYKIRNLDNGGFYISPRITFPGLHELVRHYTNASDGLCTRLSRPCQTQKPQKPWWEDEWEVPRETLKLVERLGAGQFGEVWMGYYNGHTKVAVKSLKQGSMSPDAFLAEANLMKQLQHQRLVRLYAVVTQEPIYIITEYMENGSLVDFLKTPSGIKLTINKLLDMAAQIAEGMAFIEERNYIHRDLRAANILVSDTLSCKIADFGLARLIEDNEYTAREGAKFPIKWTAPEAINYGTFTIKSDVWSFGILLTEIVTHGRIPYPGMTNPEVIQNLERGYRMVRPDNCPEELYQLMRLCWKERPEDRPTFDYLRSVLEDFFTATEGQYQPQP
Sequence of Eukaryotic elongation factor 2 kinase (Homo sapiens) (O00418 whole entry): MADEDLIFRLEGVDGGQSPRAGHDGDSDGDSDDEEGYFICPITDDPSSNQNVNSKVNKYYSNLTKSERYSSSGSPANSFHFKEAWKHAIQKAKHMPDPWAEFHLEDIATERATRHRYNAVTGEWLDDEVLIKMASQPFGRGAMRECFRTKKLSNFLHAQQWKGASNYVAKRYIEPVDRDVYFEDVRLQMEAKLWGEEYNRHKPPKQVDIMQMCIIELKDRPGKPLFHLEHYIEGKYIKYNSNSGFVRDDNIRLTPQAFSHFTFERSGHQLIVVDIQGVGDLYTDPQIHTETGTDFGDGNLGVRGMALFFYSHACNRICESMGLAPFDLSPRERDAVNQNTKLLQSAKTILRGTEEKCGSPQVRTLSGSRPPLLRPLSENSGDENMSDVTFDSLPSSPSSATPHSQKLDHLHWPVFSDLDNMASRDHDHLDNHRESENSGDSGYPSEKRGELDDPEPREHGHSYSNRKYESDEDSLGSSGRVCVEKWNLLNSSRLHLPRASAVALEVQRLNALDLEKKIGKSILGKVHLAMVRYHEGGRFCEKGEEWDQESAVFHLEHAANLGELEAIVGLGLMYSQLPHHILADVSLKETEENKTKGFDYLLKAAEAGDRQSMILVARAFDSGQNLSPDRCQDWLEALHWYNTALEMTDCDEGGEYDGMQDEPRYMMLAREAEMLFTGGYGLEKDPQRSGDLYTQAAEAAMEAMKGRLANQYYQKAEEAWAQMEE
Sequence of Homeodomain-interacting protein kinase 2 (Homo sapiens) (Q9H2X6 whole entry, looked up): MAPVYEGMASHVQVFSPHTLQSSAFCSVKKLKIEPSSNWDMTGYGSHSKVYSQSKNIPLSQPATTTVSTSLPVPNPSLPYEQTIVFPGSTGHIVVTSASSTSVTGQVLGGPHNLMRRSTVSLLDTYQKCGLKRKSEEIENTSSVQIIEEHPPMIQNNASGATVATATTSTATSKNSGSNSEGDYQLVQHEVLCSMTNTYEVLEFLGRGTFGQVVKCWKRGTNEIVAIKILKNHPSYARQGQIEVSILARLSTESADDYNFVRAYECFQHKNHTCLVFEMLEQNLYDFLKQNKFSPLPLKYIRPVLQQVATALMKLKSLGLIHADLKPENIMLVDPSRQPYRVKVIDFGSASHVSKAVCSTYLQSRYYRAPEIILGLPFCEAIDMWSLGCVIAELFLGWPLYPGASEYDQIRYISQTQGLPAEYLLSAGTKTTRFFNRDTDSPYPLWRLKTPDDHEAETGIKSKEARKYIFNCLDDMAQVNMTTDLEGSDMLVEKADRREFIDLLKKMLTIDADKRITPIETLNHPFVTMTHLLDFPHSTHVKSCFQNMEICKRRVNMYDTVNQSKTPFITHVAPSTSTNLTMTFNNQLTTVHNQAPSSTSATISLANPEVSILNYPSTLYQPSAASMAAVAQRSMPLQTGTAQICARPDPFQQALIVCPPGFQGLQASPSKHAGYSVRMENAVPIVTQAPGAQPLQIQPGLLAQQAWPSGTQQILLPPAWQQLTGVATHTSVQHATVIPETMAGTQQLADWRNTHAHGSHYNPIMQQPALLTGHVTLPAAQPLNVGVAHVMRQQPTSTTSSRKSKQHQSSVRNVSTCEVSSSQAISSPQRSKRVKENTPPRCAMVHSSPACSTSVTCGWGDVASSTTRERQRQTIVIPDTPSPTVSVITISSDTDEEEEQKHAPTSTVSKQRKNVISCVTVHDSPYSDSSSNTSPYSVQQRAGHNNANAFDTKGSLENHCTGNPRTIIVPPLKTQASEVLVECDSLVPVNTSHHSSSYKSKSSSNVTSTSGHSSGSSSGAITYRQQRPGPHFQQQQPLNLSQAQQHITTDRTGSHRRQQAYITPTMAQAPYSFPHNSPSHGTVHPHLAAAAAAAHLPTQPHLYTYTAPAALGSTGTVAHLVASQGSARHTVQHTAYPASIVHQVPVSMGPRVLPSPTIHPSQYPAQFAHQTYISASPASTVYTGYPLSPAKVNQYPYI
Sequence of Rho-associated protein kinase 2 (Homo sapiens) (O75116 whole entry, looked up): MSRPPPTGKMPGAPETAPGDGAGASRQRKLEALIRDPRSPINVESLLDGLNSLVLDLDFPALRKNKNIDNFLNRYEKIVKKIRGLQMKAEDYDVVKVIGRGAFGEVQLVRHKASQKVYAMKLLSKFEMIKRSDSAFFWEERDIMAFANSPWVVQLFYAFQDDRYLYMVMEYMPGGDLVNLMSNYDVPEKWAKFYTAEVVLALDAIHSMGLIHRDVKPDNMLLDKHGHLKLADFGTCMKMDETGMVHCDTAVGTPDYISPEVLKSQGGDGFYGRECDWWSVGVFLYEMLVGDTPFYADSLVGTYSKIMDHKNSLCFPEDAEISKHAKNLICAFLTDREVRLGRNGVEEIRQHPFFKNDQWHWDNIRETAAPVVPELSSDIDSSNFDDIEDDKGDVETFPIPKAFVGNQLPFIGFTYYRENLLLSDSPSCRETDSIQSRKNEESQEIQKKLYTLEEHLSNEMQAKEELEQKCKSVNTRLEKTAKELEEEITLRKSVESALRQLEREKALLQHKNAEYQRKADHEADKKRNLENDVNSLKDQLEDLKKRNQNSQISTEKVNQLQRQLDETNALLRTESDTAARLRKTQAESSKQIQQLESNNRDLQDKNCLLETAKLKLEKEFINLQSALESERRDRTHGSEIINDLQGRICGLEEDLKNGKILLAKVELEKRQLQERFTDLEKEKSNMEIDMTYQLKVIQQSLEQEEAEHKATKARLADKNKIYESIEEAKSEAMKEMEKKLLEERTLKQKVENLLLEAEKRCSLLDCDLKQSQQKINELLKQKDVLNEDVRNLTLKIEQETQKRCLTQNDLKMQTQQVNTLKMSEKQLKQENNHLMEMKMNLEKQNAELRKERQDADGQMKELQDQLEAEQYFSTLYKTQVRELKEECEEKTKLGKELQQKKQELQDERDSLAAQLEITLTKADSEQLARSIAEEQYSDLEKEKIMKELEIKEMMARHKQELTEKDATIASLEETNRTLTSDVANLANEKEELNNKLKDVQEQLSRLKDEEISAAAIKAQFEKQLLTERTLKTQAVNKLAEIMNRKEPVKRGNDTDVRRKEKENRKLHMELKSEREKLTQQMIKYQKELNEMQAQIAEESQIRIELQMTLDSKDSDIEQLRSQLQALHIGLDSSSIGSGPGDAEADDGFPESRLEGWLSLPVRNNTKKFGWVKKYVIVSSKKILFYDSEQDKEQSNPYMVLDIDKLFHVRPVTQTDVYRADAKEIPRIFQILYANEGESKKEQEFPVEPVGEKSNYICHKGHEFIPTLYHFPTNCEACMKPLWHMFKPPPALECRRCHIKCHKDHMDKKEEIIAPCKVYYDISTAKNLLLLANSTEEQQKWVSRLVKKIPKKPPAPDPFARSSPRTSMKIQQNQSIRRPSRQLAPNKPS
Sequence of Dual specificity mitogen-activated protein kinase kinase 1 (Homo sapiens) (Q02750 whole entry): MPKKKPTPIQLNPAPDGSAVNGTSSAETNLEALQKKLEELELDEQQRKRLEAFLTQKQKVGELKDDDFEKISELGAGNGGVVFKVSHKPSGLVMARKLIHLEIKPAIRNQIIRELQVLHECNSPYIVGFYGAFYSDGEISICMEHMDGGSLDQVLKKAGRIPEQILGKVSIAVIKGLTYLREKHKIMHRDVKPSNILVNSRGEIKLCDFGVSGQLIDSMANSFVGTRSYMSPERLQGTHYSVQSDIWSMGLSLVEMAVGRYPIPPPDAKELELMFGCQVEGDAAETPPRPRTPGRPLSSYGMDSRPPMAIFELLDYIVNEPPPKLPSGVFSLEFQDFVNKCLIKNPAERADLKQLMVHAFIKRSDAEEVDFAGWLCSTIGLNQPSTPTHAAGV

**Q.** `Cn1c(CNc2cccc(C(=O)NCc3ccccc3C(F)(F)F)c2)nnc1-c1ccncc1` was tested. Which Activity [1] did it give?
**A.** Its Activity is 95%.

**Q.** What about the Activity [2] of the same compound?
**A.** The Activity was 101%.

**Q.** And the inhibition [3]?
**A.** The inhibition was under 20%.

**Q.** What about the Activity [4] of the same compound?
**A.** The Activity was 88%.

**Q.** And the Activity [5]?
**A.** Its Activity is 89%.

**Q.** And the Activity [6]?
**A.** Its Activity is 86%.

**Q.** What about the inhibition [7] of the same compound?
**A.** Its inhibition is “Active”.

**Q.** What about the Activity [8] of the same compound?
**A.** The Activity was 106%.

**Q.** And the Activity [9]?
**A.** The Activity was 103%.

**Q.** What about the Activity [10] of the same compound?
**A.** The Activity was 79%.

**Q.** What about the Activity [11] of the same compound?
**A.** Its Activity is 79%.

**Q.** And the Activity [12]?
**A.** The Activity was 48%.

**Q.** What about the Activity [13] of the same compound?
**A.** The Activity was 53%.

**Q.** And the Activity [14]?
**A.** The Activity was 103%.

**Q.** What about the Activity [15] of the same compound?
**A.** Its Activity is 83%.

**Q.** And the inhibition [16]?
**A.** Its inhibition is under 20%.

**Q.** And the Activity [17]?
**A.** The Activity was 89%.

**Q.** What about the Activity [18] of the same compound?
**A.** The Activity was 101%.

**Q.** And the Activity [19]?
**A.** The Activity was 92%.

**Q.** What about the inhibition [20] of the same compound?
**A.** Its inhibition is “inactive”.

**Q.** And the Activity [21]?
**A.** Its Activity is 94%.

**Q.** What about the Activity [22] of the same compound?
**A.** The Activity was 69%.

**Q.** What about the Activity [23] of the same compound?
**A.** The Activity was 85%.

**Q.** And the inhibition [24]?
**A.** Its inhibition is “Active”.

**Q.** What about the Activity [25] of the same compound?
**A.** Its Activity is 112%.

**Q.** What about the inhibition [26] of the same compound?
**A.** The inhibition was under 20%.
